Tests used:
[1] = test system: HEK-293T; experiment: Multiplex assay against HEK293T; type: toxicity, cell-based; settings: human;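 as to Population Tubulin-Different-Phenotype (%): share of the cells with healthy nuclei that show this phenotype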
Procedure, shortened: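 With compound added, live cells were imaged on a CQ1 microscope at 37°C and 5% CO2; staining with Hoechst33342, BioTracker Green Microtubule Cytoskeleton Dye, MitoTracker Red and Annexin V Alexa Fluor 680 had been done at seeding. The CellPathfinder machine-learning gating scheme split cells into Hoechst high-intensity objects or normal cells, normal cells into healthy, pyknosed or fragmented nuclei, and pyknosed cells into mitotic or apoptotic. The tubulin, mitochondrial-mass and membrane-permeability phenotypes are per cents of healthy-nucleus cells.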

[2] = test system: Fibroblast; experiment: Incucyte cell viability with human fibroblast; type: toxicity, cell-based; settings: 10 µM, compound concentration 10 uM; also: filed as whole numbers so only -1 and 0 and 1 occur
[3] = 12 h, 1 µM, compound concentration 1 uM, replicate 1
[4] = 12 h, 1 µM, compound concentration 1 uM, replicate 2
[5] = 12 h, 10 µM, compound concentration 10 uM, replicate 1
[6] = 12 h, 10 µM, compound concentration 10 uM, replicate 2
[7] = 24 h, 1 µM, compound concentration 1 uM, replicate 1
[8] = 24 h, 1 µM, compound concentration 1 uM, replicate 2
[9] = 24 h, 10 µM, compound concentration 10 uM, replicate 1
[10] = 24 h, 10 µM, compound concentration 10 uM, replicate 2
[11] = 48 h, 1 µM, compound concentration 1 uM, replicate 1
[12] = 48 h, 1 µM, compound concentration 1 uM, replicate 2
[13] = 48 h, 10 µM, compound concentration 10 uM, replicate 1
[14] = 48 h, 10 µM, compound concentration 10 uM, replicate 2

O=C(O)c1ccc2cc(-c3ccc(O)c(C45CC6CC(CC(C6)C4)C5)c3)ccc2c1 [O-DEMETHYLATED ADAPALENE]
Population Apoptotic (%) [1, 3]: 35% | Population Fragmented Nuclei (%) [1, 3]: 6% | Population Healthy Nuclei (%) [1, 3]: 60% | Population Hoechst High Intensity Objects (%) [1, 3]: 5% | Population Membrane Permeable-Phenotype (%) [1, 3]: 1% | Population Mitochondria Different-Phenotype (%) [1, 3]: 70% | Population Mitotic Cells (%) [1, 3]: 64% | Population Normal (%) [1, 3]: 94% | Population Pyknosed Nuclei (%) [1, 3]: 33% | Population Tubulin-Different-Phenotype (%) [1, 3]: 30% | Total Cell Count [1, 3]: 320 | Population Apoptotic (%) [1, 4]: 12% | Population Fragmented Nuclei (%) [1, 4]: 2% | Population Healthy Nuclei (%) [1, 4]: 57% | Population Hoechst High Intensity Objects (%) [1, 4]: 4% | Population Membrane Permeable-Phenotype (%) [1, 4]: 8% | Population Mitochondria Different-Phenotype (%) [1, 4]: 15% | Population Mitotic Cells (%) [1, 4]: 87% | Population Normal (%) [1, 4]: 95% | Population Pyknosed Nuclei (%) [1, 4]: 40% | Population Tubulin-Different-Phenotype (%) [1, 4]: 17% | Total Cell Count [1, 4]: 214 | Population Apoptotic (%) [1, 5]: 53% | Population Fragmented Nuclei (%) [1, 5]: 21% | Population Healthy Nuclei (%) [1, 5]: 33% | Population Hoechst High Intensity Objects (%) [1, 5]: 15% | Population Mitochondria Different-Phenotype (%) [1, 5]: 52% | Population Mitotic Cells (%) [1, 5]: 46% | Population Normal (%) [1, 5]: 84% | Population Pyknosed Nuclei (%) [1, 5]: 45% | Population Tubulin-Different-Phenotype (%) [1, 5]: 14% | Total Cell Count [1, 5]: 204 | Population Apoptotic (%) [1, 6]: 14% | Population Fragmented Nuclei (%) [1, 6]: 8% | Population Healthy Nuclei (%) [1, 6]: 43% | Population Hoechst High Intensity Objects (%) [1, 6]: 5% | Population Membrane Permeable-Phenotype (%) [1, 6]: 3% | Population Mitochondria Different-Phenotype (%) [1, 6]: 6% | Population Mitotic Cells (%) [1, 6]: 85% | Population Normal (%) [1, 6]: 94% | Population Pyknosed Nuclei (%) [1, 6]: 47% | Population Tubulin-Different-Phenotype (%) [1, 6]: 11% | Total Cell Count [1, 6]: 228 | Population Apoptotic (%) [1, 7]: 37% | Population Fragmented Nuclei (%) [1, 7]: 5% | Population Hoechst High Intensity Objects (%) [1, 7]: 5% | Population Membrane Permeable-Phenotype (%) [1, 7]: 6% | Population Mitochondria Different-Phenotype (%) [1, 7]: 44% | Population Mitotic Cells (%) [1, 7]: 62% | Population Normal (%) [1, 7]: 94% | Population Pyknosed Nuclei (%) [1, 7]: 19% | Population Tubulin-Different-Phenotype (%) [1, 7]: 24% | Total Cell Count [1, 7]: 354 | Population Apoptotic (%) [1, 8]: 13% | Population Fragmented Nuclei (%) [1, 8]: 6% | Population Healthy Nuclei (%) [1, 8]: 75% | Population Hoechst High Intensity Objects (%) [1, 8]: 1% | Population Membrane Permeable-Phenotype (%) [1, 8]: 13% | Population Mitochondria Different-Phenotype (%) [1, 8]: 14% | Population Mitotic Cells (%) [1, 8]: 86% | Population Normal (%) [1, 8]: 98% | Population Pyknosed Nuclei (%) [1, 8]: 18% | Population Tubulin-Different-Phenotype (%) [1, 8]: 26% | Total Cell Count [1, 8]: 257 | Population Apoptotic (%) [1, 9]: 52% | Population Fragmented Nuclei (%) [1, 9]: 16% | Population Healthy Nuclei (%) [1, 9]: 43% | Population Hoechst High Intensity Objects (%) [1, 9]: 20% | Population Membrane Permeable-Phenotype (%) [1, 9]: 1% | Population Mitochondria Different-Phenotype (%) [1, 9]: 34% | Population Mitotic Cells (%) [1, 9]: 47% | Population Normal (%) [1, 9]: 79% | Population Pyknosed Nuclei (%) [1, 9]: 40% | Population Tubulin-Different-Phenotype (%) [1, 9]: 14% | Total Cell Count [1, 9]: 218 | Population Apoptotic (%) [1, 10]: 25% | Population Fragmented Nuclei (%) [1, 10]: 11% | Population Healthy Nuclei (%) [1, 10]: 50% | Population Hoechst High Intensity Objects (%) [1, 10]: 11% | Population Membrane Permeable-Phenotype (%) [1, 10]: 4% | Population Mitochondria Different-Phenotype (%) [1, 10]: 17% | Population Mitotic Cells (%) [1, 10]: 75% | Population Normal (%) [1, 10]: 88% | Population Pyknosed Nuclei (%) [1, 10]: 38% | Population Tubulin-Different-Phenotype (%) [1, 10]: 16% | Total Cell Count [1, 10]: 234 | Population Apoptotic (%) [1, 11]: 26% | Population Fragmented Nuclei (%) [1, 11]: 10% | Population Hoechst High Intensity Objects (%) [1, 11]: 6% | Population Membrane Permeable-Phenotype (%) [1, 11]: 2% | Population Mitochondria Different-Phenotype (%) [1, 11]: 13% | Population Mitotic Cells (%) [1, 11]: 73% | Population Normal (%) [1, 11]: 93% | Population Tubulin-Different-Phenotype (%) [1, 11]: 10% | Total Cell Count [1, 11]: 565 | Population Apoptotic (%) [1, 12]: 15% | Population Fragmented Nuclei (%) [1, 12]: 9% | Population Healthy Nuclei (%) [1, 12]: 80% | Population Hoechst High Intensity Objects (%) [1, 12]: 2% | Population Membrane Permeable-Phenotype (%) [1, 12]: 11% | Population Mitochondria Different-Phenotype (%) [1, 12]: 1% | Population Mitotic Cells (%) [1, 12]: 84% | Population Normal (%) [1, 12]: 97% | Population Pyknosed Nuclei (%) [1, 12]: 9% | Population Tubulin-Different-Phenotype (%) [1, 12]: 19% | Total Cell Count [1, 12]: 390 | Population Apoptotic (%) [1, 13]: 51% | Population Fragmented Nuclei (%) [1, 13]: 21% | Population Healthy Nuclei (%) [1, 13]: 30% | Population Hoechst High Intensity Objects (%) [1, 13]: 19% | Population Membrane Permeable-Phenotype (%) [1, 13]: 1% | Population Mitochondria Different-Phenotype (%) [1, 13]: 22% | Population Mitotic Cells (%) [1, 13]: 48% | Population Normal (%) [1, 13]: 80% | Population Pyknosed Nuclei (%) [1, 13]: 48% | Population Tubulin-Different-Phenotype (%) [1, 13]: 16% | Total Cell Count [1, 13]: 217 | Population Apoptotic (%) [1, 14]: 32% | Population Fragmented Nuclei (%) [1, 14]: 12% | Population Healthy Nuclei (%) [1, 14]: 33% | Population Hoechst High Intensity Objects (%) [1, 14]: 9% | Population Mitochondria Different-Phenotype (%) [1, 14]: 2% | Population Mitotic Cells (%) [1, 14]: 67% | Population Normal (%) [1, 14]: 90% | Population Pyknosed Nuclei (%) [1, 14]: 53% | Population Tubulin-Different-Phenotype (%) [1, 14]: 10% | Total Cell Count [1, 14]: 243 | Growth Rate ([2]; 0 h, replicate number 1, timepoint 0 hours): 0 | Growth Rate ([2]; 6 h, replicate number 1, timepoint 6 hours): 0 | Growth Rate ([2]; 12 h, replicate number 1, timepoint 12 hours): 0 | Growth Rate ([2]; 12 h, replicate number 2, timepoint 12 hours): 1 | Growth Rate ([2]; 18 h, replicate number 1, timepoint 18 hours): 0 | Growth Rate ([2]; 24 h, replicate number 1, timepoint 24 hours): 0

From ChEMBL document CHEMBL4689842, “EUbOPEN Chemogenomics Library wave 1” (2021)
